Measured values: paper PMC4178936 (The Journal of General Physiology, 2014)
Where two headings read alike, the source gives them in different places.

Assays:
WT CFTR [1] = biological target: T1, WT CFTR (Homo sapiens, UniProt P13569); assay: Steady-state macroscopic WT CFTR currents; type: biochemical
K1250A CFTR [2] = biological target: T2, K1250A CFTR (Homo sapiens, UniProt P13569, K1250A); assay: Steady-state versus locked-open K1250A CFTR currents; type: biochemical; details: 32 mM 3NB, 20 mM 3PP; 10 mM ATP; −20 mV
Method in brief: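 K1250A CFTR was recorded at −20 mV in 10 mM ATP, 25°C. Head (32 mM) or tail (20 mM) fragment was applied for long periods to channels gating at steady state (I/Icontrol), and briefly to locked-open channels after ATP removal (i/icontrol). Po change = (I/Icontrol)/(i/icontrol).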

WT CFTR [3] = biological target: T1, WT CFTR; assay: Single-channel steady-state kinetic analysis of WT CFTR; type: biochemical; details: 20 mM 3PP, −80 mV
Method in brief: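 Steady-state WT CFTR gating was recorded after PKA prephosphorylation, in 2 mM ATP at −80 mV and 25°C. Patches held one active channel for the 32 mM head fragment, or one to four for the 20 mM tail fragment. Traces were filtered at 100 Hz (control, tail) or 50 Hz (head) and idealized by half-amplitude threshold. Events were fitted by maximum likelihood to a closed-open-blocked scheme (dead times 4 and 6 ms), yielding τb and τib.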

K1250A CFTR [4] = biological target: T2, K1250A CFTR; assay: Macroscopic nonhydrolytic closing rate of K1250A CFTR after ATP removal; type: biochemical
Method in brief: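 Nonhydrolytic closure of K1250A CFTR was studied in inside-out oocyte patches at 25°C, with channels gating in 10 mM MgATP after PKA prephosphorylation. The rate was the inverse of a single-exponential fit to current decay after ATP removal, normalized to same-patch control. Parent-compound series was recorded at −40 mV, fragment series at −20 mV. Mean ± SEM of at least five.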

CFTR pore-binding site = CFTR pore-binding site (Homo sapiens, UniProt P13569, K1250A); assay: Estimated dissociation constants and free enthalpies of binding in the pore; type: biochemical; details: Kd(0) estimate for binding in the pore
K1250A CFTR [5] = biological target: T2, K1250A CFTR; assay: Macroscopic pore-block/permeation assay on locked-open K1250A CFTR currents; type: biochemical; details: for fractional current of locked-open K1250A CFTR: 210 µM NPPB, 32 mM 3NB, 20 mM 3PP
Method in brief: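 K1250A channels were locked open by removing 10 mM MgATP, in inside-out oocyte patches at 25°C, −80 and 60 mV. Test compounds were applied briefly alone or pairwise (head fragment 32 mM, tail fragment 20 mM, parent 210 µM). Tail stock 50 mM was titrated with sulfuric acid (~0.45 mol/mol), so sulfate 1–20 mM was tested separately. Fractional current = quasi-steady drug current ÷ mean pre/post current. Apparent KI came from dose–response fits.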

CFTR gating site = CFTR gating site (Homo sapiens, UniProt P13569); type: biochemical
Method in brief: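 Gating-site Kd was taken as the apparent K1/2 for stimulation of WT CFTR open probability at −80 mV, from Hill fits to Po dose–response curves, with binding assumed voltage independent. ΔG°binding = kT·ln(Kd).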

WT CFTR [6] = biological target: T1, WT CFTR; assay: Macroscopic; type: biochemical
Method in brief: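 Human WT CFTR from cRNA (0.1–10 ng) was expressed in Xenopus oocytes; excised inside-out patches at 25°C, NMDG-Cl solutions, bath pH 7.1. Channels were prephosphorylated with 300 nM PKA catalytic subunit and gated in 2 mM MgATP ± test compound. Current decay after sudden ATP removal was fitted to a single exponential (rate = 1/τ), normalized to same-patch control and rescaled by pooled control mean. Mean ± SEM, n ≥ 5.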

E1371S CFTR [7] = biological target: T3, E1371S CFTR (Homo sapiens, UniProt P13569, E1371S); type: biochemical; details: 80 mM MOPS−; −120 mV
Method in brief: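 E1371S CFTR channels were locked open in inside-out oocyte patches at 25°C, phosphorylated by PKA or endogenously. After ATP removal, test compound was applied briefly with or without 80 mM MOPS− (MOPS solutions pH 7.2, ~50% ionized). Fractional current = quasi-steady current in drug ÷ mean of pre- and post-exposure currents. Apparent KI was taken from dose–response fits. Mean ± SEM, n ≥ 5.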

E1371S CFTR [8] = biological target: T3, E1371S CFTR; details: read-out: apparent KI for pore block; −120 mV; ref Csanády and Töröcsik, 2014; cited from earlier work
ΔF508 CFTR = details: in vitro, cited from earlier work

Chain of CFTR pore-binding site (P13569 whole entry K1250A): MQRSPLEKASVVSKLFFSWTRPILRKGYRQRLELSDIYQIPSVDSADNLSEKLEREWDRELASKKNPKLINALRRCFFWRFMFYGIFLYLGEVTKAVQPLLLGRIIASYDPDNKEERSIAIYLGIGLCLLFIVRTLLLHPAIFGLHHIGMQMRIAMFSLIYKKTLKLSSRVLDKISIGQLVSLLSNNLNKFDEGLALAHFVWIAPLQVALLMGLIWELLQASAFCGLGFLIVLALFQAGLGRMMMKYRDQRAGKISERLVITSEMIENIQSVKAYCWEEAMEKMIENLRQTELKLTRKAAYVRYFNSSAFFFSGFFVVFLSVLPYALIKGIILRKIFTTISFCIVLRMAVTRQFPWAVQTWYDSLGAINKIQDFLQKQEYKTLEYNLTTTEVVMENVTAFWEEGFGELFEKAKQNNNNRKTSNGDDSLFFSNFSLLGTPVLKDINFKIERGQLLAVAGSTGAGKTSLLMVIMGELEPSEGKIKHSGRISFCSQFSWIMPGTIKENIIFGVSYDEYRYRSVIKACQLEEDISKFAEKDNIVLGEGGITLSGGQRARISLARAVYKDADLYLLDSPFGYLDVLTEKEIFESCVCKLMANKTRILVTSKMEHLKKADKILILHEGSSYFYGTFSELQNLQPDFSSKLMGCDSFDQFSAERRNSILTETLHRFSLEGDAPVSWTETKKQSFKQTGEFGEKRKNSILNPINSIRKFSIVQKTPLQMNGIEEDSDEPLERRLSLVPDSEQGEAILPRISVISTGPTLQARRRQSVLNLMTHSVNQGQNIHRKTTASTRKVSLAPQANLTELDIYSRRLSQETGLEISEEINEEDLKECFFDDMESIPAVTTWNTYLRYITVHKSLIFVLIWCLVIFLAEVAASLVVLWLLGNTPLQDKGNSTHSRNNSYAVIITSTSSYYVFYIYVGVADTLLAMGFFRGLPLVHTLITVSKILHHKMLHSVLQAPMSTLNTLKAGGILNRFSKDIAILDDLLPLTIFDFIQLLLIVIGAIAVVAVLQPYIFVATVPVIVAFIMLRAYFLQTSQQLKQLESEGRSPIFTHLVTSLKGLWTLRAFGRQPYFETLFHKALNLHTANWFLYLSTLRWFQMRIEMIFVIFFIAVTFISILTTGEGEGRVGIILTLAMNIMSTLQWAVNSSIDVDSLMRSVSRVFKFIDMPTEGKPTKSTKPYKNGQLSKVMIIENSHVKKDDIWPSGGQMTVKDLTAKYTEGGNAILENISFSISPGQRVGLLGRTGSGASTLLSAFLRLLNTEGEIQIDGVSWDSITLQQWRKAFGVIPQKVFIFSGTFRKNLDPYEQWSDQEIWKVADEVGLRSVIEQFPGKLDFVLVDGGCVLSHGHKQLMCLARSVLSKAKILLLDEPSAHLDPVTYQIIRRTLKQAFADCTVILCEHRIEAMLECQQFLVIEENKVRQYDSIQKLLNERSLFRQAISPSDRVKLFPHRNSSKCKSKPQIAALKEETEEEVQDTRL
T2 sequence (P13569 whole entry K1250A, the tested form may be a part): as the sequence (P13569 whole entry K1250A) above
T1 sequence (P13569 whole entry): as the sequence (P13569 whole entry K1250A) above, with A1250K counted along it
T3 sequence (P13569 whole entry E1371S): as the sequence (P13569 whole entry K1250A) above, with A1250K, E1371S counted along it
Chain of CFTR gating site (P13569 whole entry): as the sequence (P13569 whole entry K1250A) above, with A1250K counted along it

NCCCc1ccccc1 [3PP, 3-phenylpropylamine]
stimulation of open probability for WT CFTR (WT CFTR [1]; high concentrations, −80 mV, macroscopic): two- to threefold | effect on Po of K1250A CFTR (K1250A CFTR [2]): no change in Po | effect on unitary current amplitude (WT CFTR [3]): little affected unitary current amplitude | effect on mean burst duration τb (WT CFTR [3]; 32 mM 3NB, 2 mM ATP): prolonged τb | effect on mean interburst duration τib (WT CFTR [3]; 32 mM 3NB, 2 mM ATP): did not affect τib | stimulation of single-channel Po (WT CFTR [3]; 32 mM 3NB, 2 mM ATP): twofold | acceleration of K1250A closing rate (K1250A CFTR [4]; 20 mM 3PP, −20 mV): ~20% | Kd (CFTR pore-binding site; assuming z = 0.1): 12.6 mM | Kd (CFTR pore-binding site; assuming z = 0.2): 16 mM | Kd (CFTR pore-binding site; assuming z = 0.5): 32 mM | effects on unitary currents (K1250A CFTR [5]; 20 mM 3PP-sulfate): ~10% | fractional current of locked-open K1250A CFTR (K1250A CFTR [5]; 60 mV): ~1.11 | EC50 (K1250A CFTR [5]; K1/2 for enhancement of locked-open K1250A current, 60 mV, tentative Hill fit): ~10 mM | enhancement of the rate of ion flow through locked-open K1250A channels (K1250A CFTR [5]; positive voltages (60 mV), high 3PP concentrations): ~10% | fractional current of locked-open K1250A CFTR (K1250A CFTR [5]; −80 mV): ~0.91 | Kd (CFTR gating site): 6 mM | slowing of WT CFTR hydrolytic closing rate (WT CFTR [6]; 20 mM 3PP-sulfate, −80 mV): ~2.5 fold

O=S(=O)(O)CCCN1CCOCC1 [MOPS^−, reference compound]
effect on K1250A closing rate (K1250A CFTR [4]; 80 mM MOPS−, −40 mV): neither affected K1250A closing rate | reduction of macroscopic current through locked-open E1371S channels (E1371S CFTR [7]): ~90% | effect on WT CFTR closing rate (WT CFTR [6]; 80 mM MOPS−, −120 mV): little affected | Ki (E1371S CFTR [8]): 8.3 mM

CC(C)(C)c1cc(C(C)(C)C)c(NC(=O)c2c[nH]c3ccccc3c2=O)cc1O [VX-770]
stimulation of ΔF508 CFTR currents (ΔF508 CFTR; ref Kopeikin et al., 2014): 10–20 fold | stimulation of ΔF508 CFTR currents (ΔF508 CFTR; ref Van Goor et al., 2009): ~5 fold

O=S(=O)(O)O [sulfate]
effect on WT CFTR open probability / gating (WT CFTR [1]; 10 mM sulfate): little effect | effect on locked-open channel currents (K1250A CFTR [5]; 60 mV): did not affect locked-open channel currents | sulfate concentration yielding maximal pore block (K1250A CFTR [5]; −80 mV, anomalous dose dependence): ~5 mM | effect on WT CFTR closing rate (WT CFTR [6]; 10 mM sulfate): did not affect WT CFTR closing rate
